Compound activity: PubChem BioAssay, Broad Institute
A1 apoptosis 2: A1 inhibitors via caspase activation, primary screen, cell-based, luminescence, HTS, two replicates; MEF A1-2A-BIM cells, caspase-Glo luminescence, 3 h; percent of clofoctol response, DMSO zero; caspase activation, % (concentration not given with the values); 24,000 tested, under 10 active; in the data active = caspase activation above about 5.9%
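Test system – A1-2A-BIM-expressing MEF cells · Input – 2500 cells/well · Medium – RPMI-1640 growth medium with 10% FBS · Compound dosing – 50 nL pinned compound · Timing – 3 h compound exposure at 37 °C · Technique – Caspase-Glo luminescence (DEVD substrate) · Evaluation – Caspase-3/7 activity from luminescence increase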
T cruzi HTS: inhibitors of intracellular Trypanosoma cruzi, primary screen, cell-based, plate reader, single point, set 2; intracellular Trypanosoma cruzi in host cells; activity score (inhibition), % at 5.01 µM; 4.9% of 22,000 active; in the data active = activity score above about 55%;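 note: parasites and compound incubated about four days before reading; 0% = median of neutral control wells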
INS-1E ATP HTS: protection of INS-1E cells from cytokine death, primary screen, ATP luminescence, single point; INS-1E cytokine-induced death, 48 h; normalised: neutral wells 0, positive control 100; protection from cytokine-induced ATP loss, % at 10 µM; 0.1% of 20,000 active; AID 488910, 2010;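 active = mean replicate protection from cytokine-induced ATP loss at least 50% and at least 75% of replicates each reaching 50%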
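Assay system – rat INS-1E insulinoma cell line · Quantity – 8000 cells per well · Buffer or medium – RPMI without phenol red, 5% FBS · Schedule – 48 h co-treatment, 10 min post-lysis read · Technique – luminescent ATP assay (CellTiter-Glo)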
Numbers without * were called inactive; ? = inconclusive; . = no result given. This excerpt belongs to a sample that is enriched for hits.

SMILES	A1 apoptosis 2	T cruzi HTS	INS-1E ATP HTS
C[C@@H]1CN([C@H](C)CO)C(=O)Cc2cc(NS(=O)(=O)c3cccs3)ccc2O[C@@H]1CN(C)Cc1ccc(C(=O)Nc2ccccc2N)cc1	0.6	42.2	-7.0
COc1cc(Cl)c(/C=N/NC(=O)c2ccc(C(=O)NO)cc2)c(Cl)c1OC	-0.3	16.3	32.4
C[C@H](CO)N1C[C@H](C)[C@H](CN(C)Cc2ccc3c(c2)OCO3)Oc2c(NC(=O)c3cnccn3)cccc2C1=O	.	0.7	0.8
O=C(NO)c1ccc(C(=O)N/N=C/c2ccc(-c3ccccc3)cc2)cc1	-7.1	-3.6	-18.4
C[C@@H]1CN([C@@H](C)CO)C(=O)Cc2cc(NS(=O)(=O)c3ccc(Cl)cc3)ccc2O[C@H]1CN(C)Cc1ccc(Cl)c(Cl)c1	-1.5	.	.
C[C@@H]1CN([C@H](C)CO)C(=O)c2cccc(NC(=O)c3ccncc3)c2O[C@@H]1CN(C)Cc1ccc(Cl)c(Cl)c1	-0.9	75.6*	-6.9
O=C(C1=C[C@@H](c2ccc3c(c2)Cc2ccccc2-3)C[C@@H](OCc2ccc(CO)cc2)O1)N1CCCCC1	-1.9	.	.
O=C(CCCCC(=O)N/N=C/c1cccc(Oc2ccccc2)c1)NO	-0.2	7.1	78.5*
O=C(N/N=C/C[P+](c1ccccc1)(c1ccccc1)c1ccccc1)c1ccccc1O	0.1	45.2	3.2
C[C@H](CO)N1C[C@H](C)[C@H](CN(C)Cc2ccc(Cl)c(Cl)c2)Oc2ccc(NC(=O)Nc3ccc(F)cc3)cc2CC1=O	.	?	-14.7
O=C(NO)c1ccc(C(=O)N/N=C/c2cccc(Br)c2)cc1	.	-7.1	-7.4
COc1cc(Br)c(/C=N/NC(=O)c2ccccn2)cc1OC	-0.4	-3.6	7.4
COc1ccc(S(=O)(=O)Nc2ccc3c(c2)CC(=O)N([C@H](C)CO)C[C@@H](C)[C@@H](CN(C)S(=O)(=O)c2ccc(C)cc2)O3)cc1	-1.1	61.3*	8.5
O=C(NCc1nc2ccccc2[nH]1)C1=C[C@@H](c2coc3ccccc3c2=O)C[C@@H](OCc2ccc(CO)cc2)O1	-0.9	.	.
C[C@H]1CN([C@@H](C)CO)C(=O)c2cccc(NC(=O)Nc3ccc(C(F)(F)F)cc3)c2O[C@H]1CN(C)C(=O)Nc1ccccc1	-0.3	13.4	-84.0
C[C@H]1CN([C@@H](C)CO)C(=O)c2cccc(NC(=O)c3nc4ccccc4s3)c2O[C@H]1CN(C)Cc1ccc(C(=O)Nc2ccccc2N)cc1	1.3	79.4*	-9.9
Cc1noc(C)c1S(=O)(=O)Nc1ccc2c(c1)C(=O)N([C@H](C)CO)C[C@H](C)[C@@H](CN(C)C(=O)Nc1ccc(C(F)(F)F)cc1)OCCCC[C@@H](C)O2	.	58.0*	2.2
C[C@@H]1CN([C@H](C)CO)C(=O)Cc2cc(NS(=O)(=O)c3cccs3)ccc2O[C@@H]1CN(C)S(=O)(=O)c1ccccc1	0.5	59.3*	-1.1
C[C@@H]1CN([C@H](C)CO)C(=O)c2cccc(NC(=O)c3ccncc3)c2O[C@@H]1CN(C)Cc1ccncc1	0.3	-22.1	11.6
O=C(NO)c1cccc(C(=O)N/N=C/c2cccc(O)c2)c1	-2.2	-18.3	7.4
C=CCC/C=N/NC(=O)CCCCCCC(=O)NO	-1.2	.	.
C[C@H](CO)N1C[C@H](C)[C@H](CN(C)CC2CC2)Oc2c(NS(=O)(=O)c3cn(C)cn3)cccc2C1=O	-1.6	-7.3	0.8
C[C@@H]1CN([C@@H](C)CO)C(=O)c2cccc(NC(=O)c3cnccn3)c2O[C@H]1CN(C)Cc1ccc(Oc2ccccc2)cc1	.	33.0	-30.5
NC(=O)COc1ccccc1/C=N/NC(=O)c1cccc(C(=O)NO)c1	1.3	-11.5	0.8
C[C@H]1CN([C@@H](C)CO)C(=O)c2cccc(NC(=O)c3ccncc3)c2O[C@H]1CN(C)Cc1ccc(Cl)c(Cl)c1	0.5	86.0*	-2.7
C[C@@H]1CN([C@@H](C)CO)C(=O)c2cc(NC(=O)Cc3ccccc3)ccc2O[C@@H](C)CCCCO[C@H]1CN(C)S(=O)(=O)c1cccs1	-0.3	.	.
C[C@@H]1CN([C@H](C)CO)C(=O)c2cccc(NC(=O)c3ccncc3)c2O[C@@H]1CN(C)Cc1ccc(Oc2ccccc2)cc1	-1.2	81.0*	-15.9
COc1ccc(S(=O)(=O)N(C)C[C@H]2Oc3ccc(NC(=O)Nc4cccc5ccccc45)cc3C(=O)N([C@@H](C)CO)C[C@@H]2C)cc1	.	3.2	0.6
